From ChEMBL document CHEMBL3232844, “Synthesis and structure activity relationships of schweinfurthin indoles” (2014)

Experiments:
Type in all cases: functional
SNB-19 = experiment: Cytotoxicity against human SNB19 cells; conditions: for CC50: read-out: pLC50 (the source's name) (converted); for TGI: read-out: pTGI (converted)
Summary of the method: (§1)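 Tested in a 60-cell-line human tumor panel screen; the read-out is growth inhibition, reported as GI50 for each cell line.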

SK-MEL-28 = experiment: Cytotoxicity against human SK-MEL-28 cells; conditions: for CC50: read-out: pLC50 (the source's name) (converted); for TGI: read-out: pTGI (converted); summary of the method: as §1
HOP-92 = experiment: Cytotoxicity against human HOP92 cells; conditions: for CC50: read-out: pLC50 (the source's name) (converted); for TGI: read-out: pTGI (converted); summary of the method: as §1
Malme-3M = experiment: Cytotoxicity against human MALME-3M cells; conditions: for CC50: read-out: pLC50 (the source's name) (converted); for TGI: read-out: pTGI (converted); summary of the method: as §1
HOP-62 = experiment: Cytotoxicity against human HOP62 cells; conditions: for CC50: read-out: pLC50 (the source's name) (converted); for TGI: read-out: pTGI (converted); summary of the method: as §1
SW-620 = experiment: Cytotoxicity against human SW620 cells; conditions: for CC50: read-out: pLC50 (the source's name) (converted); for TGI: read-out: pTGI (converted)
Summary of the method: (§2)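 Cell line run as part of the 60-cell-line screening panel; growth inhibition was reported as a GI50 for each line.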

SF-268 = experiment: Cytotoxicity against human SF268 cells; conditions: for CC50: read-out: pLC50 (the source's name) (converted); for TGI: read-out: pTGI (converted); summary of the method: as §1
DU-145 = experiment: Cytotoxicity against human DU145 cells; conditions: for TGI: read-out: pTGI (converted); summary of the method: as §1
KM12 = experiment: Cytotoxicity against human KM12 cells; conditions: for CC50: read-out: pLC50 (the source's name) (converted); for TGI: read-out: pTGI (converted); summary of the method: as §1
HCC 2998 = experiment: Cytotoxicity against human HCC2998 cells; conditions: for CC50: read-out: pLC50 (the source's name) (converted); for TGI: read-out: pTGI (converted); summary of the method: as §1
TK-10 = experiment: Cytotoxicity against human TK10 cells; conditions: for TGI: read-out: pTGI (converted); summary of the method: as §2
[1] = Cytotoxicity against human OVCAR5 cells; conditions: for GI50: OVCAR-5; for CC50: OVCAR-5, read-out: pLC50 (the source's name) (converted); for TGI: OVCAR-5, read-out: pTGI (converted); summary of the method: as §1
SR = experiment: Cytotoxicity against human SR cells; conditions: for CC50: read-out: pLC50 (the source's name) (converted); for TGI: read-out: pTGI (converted); summary of the method: as §2
RPMI-8226 = experiment: Cytotoxicity against human RPMI8226 cells; conditions: for CC50: read-out: pLC50 (the source's name) (converted); for TGI: read-out: pTGI (converted); summary of the method: as §1
[2] = Cytotoxicity against human OVCAR8 cells; conditions: for GI50: OVCAR-8; for CC50: OVCAR-8, read-out: pLC50 (the source's name) (converted); for TGI: OVCAR-8, read-out: pTGI (converted); summary of the method: as §1
NCI-H522 = experiment: Cytotoxicity against human NCI-H522 cells; conditions: for CC50: read-out: pLC50 (the source's name) (converted); for TGI: read-out: pTGI (converted); summary of the method: as §1
[3] = Cytotoxicity against human Hs578T cells; conditions: Hs-578T; for TGI: read-out: pTGI (converted); summary of the method: as §1

COc1cc(/C=C/c2cc(O)c3cc[nH]c3c2)cc2c1O[C@]1(C)CC[C@@H](O)C(C)(C)[C@H]1C2
GI50 (SNB-19): 1.32 µM | CC50 (SNB-19): > 100 µM | TGI (SNB-19): 18.2 µM | GI50 (SK-MEL-28): 1.48 µM | CC50 (SK-MEL-28): > 100 µM | TGI (SK-MEL-28): > 100 µM | GI50 (HOP-92): 1.23 µM | CC50 (HOP-92): > 100 µM | TGI (HOP-92): 19.1 µM | GI50 (Malme-3M): 1.74 µM | CC50 (Malme-3M): 52.5 µM | TGI (Malme-3M): 10.7 µM | GI50 (HOP-62): 1.91 µM | CC50 (HOP-62): > 100 µM | TGI (HOP-62): 8.13 µM | GI50 (SW-620): 1.26 µM | CC50 (SW-620): 8.13 µM | TGI (SW-620): 3.16 µM | GI50 (SF-268): 0.794 µM | CC50 (SF-268): > 100 µM | TGI (SF-268): 34.7 µM | GI50 (DU-145): 1.15 µM | LC50 (50% lethal concentration) (DU-145): 25.1 µM | TGI (DU-145): 6.76 µM | GI50 (KM12): 0.457 µM | CC50 (KM12): 9.55 µM | TGI (KM12): 1.86 µM | GI50 (HCC 2998): 2.88 µM | CC50 (HCC 2998): 55 µM | TGI (HCC 2998): 14.5 µM | GI50 (TK-10): 5.62 µM | LC50 (TK-10): > 100 µM | TGI (TK-10): 49 µM | GI50 [1]: 7.41 µM | CC50 [1]: > 100 µM | TGI [1]: 41.7 µM | GI50 (SR): 0.302 µM | CC50 (SR): > 100 µM | TGI (SR): 9.55 µM | GI50 (RPMI-8226): 0.316 µM | CC50 (RPMI-8226): > 100 µM | TGI (RPMI-8226): 2.51 µM | GI50 [2]: 1.2 µM | CC50 [2]: > 100 µM | TGI [2]: 30.9 µM | GI50 (NCI-H522): 1.29 µM | CC50 (NCI-H522): 41.7 µM | TGI (NCI-H522): 8.32 µM | GI50 [3]: 0.251 µM | LC50 [3]: > 100 µM | TGI [3]: 0.871 µM

COc1cc(/C=C/c2cc(O)c3cc(CC=C(C)C)[nH]c3c2)cc2c1O[C@]1(C)CC[C@@H](O)C(C)(C)[C@H]1C2
GI50 (SNB-19): 2.63 µM | CC50 (SNB-19): > 100 µM | TGI (SNB-19): > 100 µM | GI50 (SK-MEL-28): 4.68 µM | CC50 (SK-MEL-28): 91.2 µM | TGI (SK-MEL-28): 50.1 µM | GI50 (HOP-92): 1.38 µM | CC50 (HOP-92): > 100 µM | TGI (HOP-92): 42.7 µM | GI50 (Malme-3M): 4.9 µM | CC50 (Malme-3M): > 100 µM | TGI (Malme-3M): > 100 µM | GI50 (HOP-62): 0.832 µM | CC50 (HOP-62): > 100 µM | TGI (HOP-62): 46.8 µM | GI50 (SW-620): 2.04 µM | CC50 (SW-620): 39.8 µM | TGI (SW-620): 8.32 µM | GI50 (SF-268): 4.27 µM | CC50 (SF-268): > 100 µM | TGI (SF-268): > 100 µM | GI50 (DU-145): 8.13 µM | LC50 (50% lethal concentration) (DU-145): > 100 µM | TGI (DU-145): > 100 µM | GI50 (KM12): 2.04 µM | CC50 (KM12): 74.1 µM | TGI (KM12): 10.5 µM | GI50 (HCC 2998): 9.55 µM | CC50 (HCC 2998): > 100 µM | TGI (HCC 2998): > 100 µM | GI50 (TK-10): 19.1 µM | LC50 (TK-10): > 100 µM | TGI (TK-10): > 100 µM | GI50 [1]: 25.7 µM | CC50 [1]: > 100 µM | TGI [1]: > 100 µM | GI50 (SR): 0.759 µM | CC50 (SR): > 100 µM | TGI (SR): > 100 µM | GI50 (RPMI-8226): 0.282 µM | CC50 (RPMI-8226): > 100 µM | TGI (RPMI-8226): 32.4 µM | GI50 [2]: > 100 µM | CC50 [2]: > 100 µM | TGI [2]: > 100 µM | GI50 (NCI-H522): 4.9 µM | CC50 (NCI-H522): > 100 µM | TGI (NCI-H522): 43.7 µM | GI50 [3]: 0.309 µM | LC50 [3]: > 100 µM | TGI [3]: > 100 µM
